The text below walks through data of ChEMBL document CHEMBL1139183, “Potent and selective xanthine-based inhibitors of phosphodiesterase 5” (Bioorg Med Chem Lett, 2007).

Series [1] in a line: Inhibition of bovine PDE1 by [3H]cGMP scintillation proximity assay. Also noted: species or system Bos taurus. For orientation: Scintillation proximity formats need no separation of bound from free tracer.
The nature of series [2]: Inhibition of bovine PDE6 by [3H]cGMP scintillation proximity assay. Also noted: species or system Bos taurus.
Series [3] concerns the target cGMP-specific 3',5'-cyclic phosphodiesterase (Homo sapiens, UniProt O76074). The experiment in a line: Inhibition of human platelet PDE5 by [3H]cGMP scintillation proximity assay.
A further series deals with Phosphodiesterase 3 (Homo sapiens, UniProt Q14432+Q13370). The experiment in a line: Inhibition of human platelet PDE3 by [3H]cGMP scintillation proximity assay.
Series [4] is described as follows: Permeability from apical to basolateral side of Caco-2 cell membrane. The settings on record: human. It counts as ADME, cell-based.
Series [5] can be described thus: Inhibition of adenosine transporter. Details: species or system Homo sapiens.
Series [6] can be described thus: Clearance in rat at 0.8 mg/kg, iv. The format is ADME, organism-based. Also noted: dose 0.8 mg/kg, route intravenous. The settings on record: in vivo. Put shortly:
(§1)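 Rat pharmacokinetics: IV bolus at 0.8 mg/kg gave clearance, half-life and Vss. […] Values are means ± SEM.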

The nature of series [7]: Intrinsic clearance in dog microsomes. The format is ADME, Canis lupus familiaris, Liver, Microsome.
Series [8] is described as follows: Intrinsic clearance in rat microsomes. The format is ADME, Microsome.
The nature of series [9]: Intrinsic clearance in human microsomes. The format is ADME, Microsome.
The target of a further series is T1, Adenosine receptor A1 (Homo sapiens, UniProt P30542).
T1 sequence (P30542 whole entry): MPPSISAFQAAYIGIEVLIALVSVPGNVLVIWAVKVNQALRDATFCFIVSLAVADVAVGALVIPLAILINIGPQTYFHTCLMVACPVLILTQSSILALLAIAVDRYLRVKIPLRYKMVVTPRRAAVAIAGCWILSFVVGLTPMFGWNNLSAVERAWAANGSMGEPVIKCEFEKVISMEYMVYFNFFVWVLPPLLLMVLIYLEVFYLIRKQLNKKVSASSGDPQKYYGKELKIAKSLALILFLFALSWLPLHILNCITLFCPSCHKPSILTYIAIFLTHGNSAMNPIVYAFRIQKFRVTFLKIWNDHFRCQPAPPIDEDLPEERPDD
The experiment in a line: Inhibition of adenosine A1 receptor. The method in brief: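 Binding was profiled in a contract Spectrum Screen panel of 111 receptors. Adenosine A1 activity was reported as Ki.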

A short description of series [10]: Clearance in iv dosed dog. The settings on record: in vivo. It counts as ADME, organism-based, Canis lupus familiaris. The method in brief:
(§2)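 Dog pharmacokinetics: clearance, half-life and Vss came from IV dosing. Bioavailability came from oral dosing at 2.5 mg/kg. Values are means ± SEM.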

Series [11] can be described thus: Half life in dog at 0.2 mg/kg, iv. Details: dose 0.2 mg/kg, route intravenous. The format is ADME, organism-based, Canis lupus familiaris. The settings on record: in vivo. Put shortly: as §2
Series [12] is described as follows: Half life in rat at 0.8 mg/kg, iv. It counts as ADME, organism-based. Also noted: dose 0.8 mg/kg, route intravenous. The settings on record: in vivo. The method in brief:
as §1

A short description of series [13]: Volume of distribution at steady state in rat. The settings on record: in vivo, read-out: Vdss. It counts as ADME, organism-based. Put shortly:
as §1

Series [14] is described as follows: Volume of distribution at steady state in dog. The settings on record: in vivo, read-out: Vdss. The format is ADME, organism-based, Canis lupus familiaris. The method in brief: as §2
A short description of series [15]: Bioavailability in rat at 3.3 mg/kg, intraduodenally. The format is ADME, organism-based. The settings on record: in vivo. Put shortly:
as §1

Series [16] can be described thus: Oral bioavailability in dog at 2.5 mg/kg. It counts as ADME, organism-based, Canis lupus familiaris. The settings on record: in vivo. The method in brief: as §2
The target in series [17] is High affinity 3',5'-cyclic-AMP phosphodiesterase 7A (Homo sapiens, UniProt Q13946). The experiment in a line: Inhibition of human recombinant PDE7A by […] scintillation proximity assay.
Sequence of High affinity 3',5'-cyclic-AMP phosphodiesterase 7A (Q13946 whole entry): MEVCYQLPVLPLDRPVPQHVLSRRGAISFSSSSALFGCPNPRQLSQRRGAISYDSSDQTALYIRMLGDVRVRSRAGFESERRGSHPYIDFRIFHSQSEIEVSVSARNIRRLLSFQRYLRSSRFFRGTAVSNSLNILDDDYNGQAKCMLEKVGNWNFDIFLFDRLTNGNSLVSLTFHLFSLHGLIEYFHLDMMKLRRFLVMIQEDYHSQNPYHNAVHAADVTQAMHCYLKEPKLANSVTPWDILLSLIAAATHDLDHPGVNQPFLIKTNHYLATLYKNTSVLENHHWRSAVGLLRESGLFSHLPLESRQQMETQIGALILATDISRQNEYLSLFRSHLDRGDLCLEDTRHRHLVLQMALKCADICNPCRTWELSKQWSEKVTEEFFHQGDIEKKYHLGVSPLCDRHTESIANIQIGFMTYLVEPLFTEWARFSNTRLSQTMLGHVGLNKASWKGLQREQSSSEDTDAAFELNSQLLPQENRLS
Series [18] addresses cGMP-dependent 3',5'-cyclic phosphodiesterase (Homo sapiens, UniProt O00408). The experiment in a line: Inhibition of human platelet PDE2 by [3H]cGMP scintillation proximity assay.
The target in series [19] is 3',5'-cyclic-AMP phosphodiesterase 4B (Homo sapiens, UniProt Q07343). The experiment in a line: Inhibition of human recombinant PDE4B by […] scintillation proximity assay.
Sequence of 3',5'-cyclic-AMP phosphodiesterase 4B (Q07343 whole entry): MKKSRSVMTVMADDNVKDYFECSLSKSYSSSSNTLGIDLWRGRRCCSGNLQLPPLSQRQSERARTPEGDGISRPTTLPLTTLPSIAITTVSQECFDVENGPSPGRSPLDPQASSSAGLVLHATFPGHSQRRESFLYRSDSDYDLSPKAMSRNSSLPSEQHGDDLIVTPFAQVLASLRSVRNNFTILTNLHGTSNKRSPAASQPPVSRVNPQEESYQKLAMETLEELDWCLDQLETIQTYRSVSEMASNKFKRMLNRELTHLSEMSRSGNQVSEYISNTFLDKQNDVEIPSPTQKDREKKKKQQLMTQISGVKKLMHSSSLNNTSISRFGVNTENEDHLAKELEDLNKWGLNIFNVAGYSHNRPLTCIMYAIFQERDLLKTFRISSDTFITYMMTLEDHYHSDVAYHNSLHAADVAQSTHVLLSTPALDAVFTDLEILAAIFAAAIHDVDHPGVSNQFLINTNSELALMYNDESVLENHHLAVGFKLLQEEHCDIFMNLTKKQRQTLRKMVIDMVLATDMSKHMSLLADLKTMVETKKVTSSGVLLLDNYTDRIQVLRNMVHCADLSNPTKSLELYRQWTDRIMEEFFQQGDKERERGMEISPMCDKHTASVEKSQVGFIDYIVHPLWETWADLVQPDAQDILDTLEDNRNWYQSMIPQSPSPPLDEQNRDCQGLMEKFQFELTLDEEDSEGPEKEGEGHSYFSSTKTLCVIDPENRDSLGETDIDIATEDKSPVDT
Series [20] deals with 3',5'-cyclic-AMP phosphodiesterase 4D (Homo sapiens, UniProt Q08499). The experiment in a line: Inhibition of human recombinant PDE4D by […] scintillation proximity assay.
Sequence of 3',5'-cyclic-AMP phosphodiesterase 4D (Q08499 whole entry): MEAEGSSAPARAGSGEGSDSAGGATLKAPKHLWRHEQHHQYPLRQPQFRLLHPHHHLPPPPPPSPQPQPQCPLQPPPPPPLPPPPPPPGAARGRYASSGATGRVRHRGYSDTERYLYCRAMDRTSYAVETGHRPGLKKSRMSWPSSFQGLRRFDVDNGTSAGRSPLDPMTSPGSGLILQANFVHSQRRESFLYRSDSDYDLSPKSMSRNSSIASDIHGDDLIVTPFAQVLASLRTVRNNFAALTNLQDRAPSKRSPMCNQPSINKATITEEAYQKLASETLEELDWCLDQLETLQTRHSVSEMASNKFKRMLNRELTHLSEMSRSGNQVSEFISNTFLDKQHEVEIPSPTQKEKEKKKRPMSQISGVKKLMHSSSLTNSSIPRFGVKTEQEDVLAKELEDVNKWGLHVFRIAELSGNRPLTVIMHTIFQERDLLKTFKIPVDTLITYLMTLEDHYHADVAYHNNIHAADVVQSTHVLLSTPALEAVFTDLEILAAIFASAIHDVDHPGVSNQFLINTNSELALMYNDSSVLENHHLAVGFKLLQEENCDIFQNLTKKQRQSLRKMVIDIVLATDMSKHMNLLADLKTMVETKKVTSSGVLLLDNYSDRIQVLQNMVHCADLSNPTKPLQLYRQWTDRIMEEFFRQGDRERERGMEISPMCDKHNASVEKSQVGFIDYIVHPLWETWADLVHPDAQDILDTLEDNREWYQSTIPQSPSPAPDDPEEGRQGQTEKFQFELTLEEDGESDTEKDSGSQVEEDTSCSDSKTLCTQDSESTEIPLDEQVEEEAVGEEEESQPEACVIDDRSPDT

Sequence of cGMP-dependent 3',5'-cyclic phosphodiesterase (O00408 whole entry): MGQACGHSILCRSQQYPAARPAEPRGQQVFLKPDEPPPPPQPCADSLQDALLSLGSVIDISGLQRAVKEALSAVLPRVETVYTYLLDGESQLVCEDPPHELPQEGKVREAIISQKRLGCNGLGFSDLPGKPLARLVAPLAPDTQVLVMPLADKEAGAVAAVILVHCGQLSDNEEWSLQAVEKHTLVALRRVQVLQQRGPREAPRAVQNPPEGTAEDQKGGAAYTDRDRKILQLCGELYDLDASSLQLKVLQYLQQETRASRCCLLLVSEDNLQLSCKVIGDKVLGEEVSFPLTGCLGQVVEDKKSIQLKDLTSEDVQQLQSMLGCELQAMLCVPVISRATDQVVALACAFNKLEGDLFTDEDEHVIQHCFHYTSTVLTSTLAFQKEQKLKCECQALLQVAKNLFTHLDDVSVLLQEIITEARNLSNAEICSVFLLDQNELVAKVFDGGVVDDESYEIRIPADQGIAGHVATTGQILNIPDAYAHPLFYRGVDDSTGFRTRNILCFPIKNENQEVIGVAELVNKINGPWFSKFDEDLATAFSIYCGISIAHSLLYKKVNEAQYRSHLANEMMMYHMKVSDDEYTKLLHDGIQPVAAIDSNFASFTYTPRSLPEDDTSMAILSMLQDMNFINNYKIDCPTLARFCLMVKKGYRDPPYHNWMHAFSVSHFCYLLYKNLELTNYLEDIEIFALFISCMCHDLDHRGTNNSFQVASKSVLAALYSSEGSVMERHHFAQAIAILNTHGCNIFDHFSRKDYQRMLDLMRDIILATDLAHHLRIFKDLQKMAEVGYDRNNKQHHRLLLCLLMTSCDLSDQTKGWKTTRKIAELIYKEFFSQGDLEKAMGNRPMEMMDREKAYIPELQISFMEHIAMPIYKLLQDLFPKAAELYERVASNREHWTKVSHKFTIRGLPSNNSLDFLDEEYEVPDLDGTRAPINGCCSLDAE

As a reminder, the IC50 is the concentration needed to halve the response being measured. As for `COc1cc2cncc(Cc3nc4c([nH]3)c(=O)n(C)c(=O)n4Cc3ccc(NS(=O)(=O)C(C)C)cc3)c2cc1OC`, the IC50 in series [1] is 3440 nM; in series [2], 399 nM; in series [3] it was 5 nM; against Phosphodiesterase 3, 3130 nM.
As usually defined, the Papp A→B is how fast a substance crosses the layer from the apical side. Lower therefore signals slow passage. As for `COc1cc2c(Cc3nc4c([nH]3)c(=O)n(C)c(=O)n4CC(C)C)cnc(C)c2cc1OC`, the IC50 in series [1] was determined as 72 nM; in series [2], 226 nM; in series [3], 2 nM; against Phosphodiesterase 3, 42 nM. Also, in series [4], the Papp A→B stood at 0.9 ×10⁻⁶ cm/s.
The corresponding values for `COc1cc2cncc(Cc3nc4c([nH]3)c(=O)n(C)c(=O)n4CC(C)(C)C)c2cc1OC` are 2790 nM, 294 nM, 8 nM, 1060 nM and 23.4 ×10⁻⁶ cm/s.
For `COc1ccc(Cn2c(=O)n(C)c(=O)c3[nH]c(Cc4cncc5cc(OC)c(OC)cc45)nc32)cc1OC`, the half-maximal inhibitory concentration (IC50) in series [1] came out at 3910 nM; in series [2], 1820 nM; in series [3], 33 nM.
In the case of `COc1cc2cnc(C)c(Cc3nc4c([nH]3)c(=O)n(C)c(=O)n4CC(C)C)c2cc1OC`, the IC50 in series [2] came to 525 nM; in series [3] it was 26 nM.
With `CC(C)Cn1c(=O)n(C)c(=O)c2[nH]c(Cc3cncc4ccccc34)nc21`, the IC50 in series [1] was 7290 nM; in series [2] it was 857 nM; in series [3] it was 34 nM; against Phosphodiesterase 3, 1850 nM.
Regarding `COc1ccc2c(Cc3nc4c([nH]3)c(=O)n(C)c(=O)n4CC(C)C)cncc2c1`, the 50% inhibitory concentration (IC50) in [2] was determined as 247 nM; in [3] it was 51 nM.
As a reminder, the Ki is the dissociation constant of the complex between target and ligand, obtained from inhibition or displacement. As usually defined, the half-life is the time needed for the level to fall by half in the phase considered. A lower half-life goes with rapid decline. As for `COc1ccc2cncc(Cc3nc4c([nH]3)c(=O)n(C)c(=O)n4CC(C)C)c2c1` [listing 1 of 2 here], the IC50 in [1] amounted to 2850 nM; in series [2] it was 180 nM; at Phosphodiesterase 3, 2220 nM. The Ki in series [5] came to 2800 nM; on Adenosine receptor A1, 2300 nM. Also, the clearance worked out at 118 mL/min/kg in series [6]; 6 µL/min/mg in series [7]; 162 µL/min/mg in [8]; 4 µL/min/mg in [9]; 28.7 mL/min/kg in [10]. Also, the half-life came to 63.4 min in [11] and 21 min in [12]. The Vd in series [13] was 2.9 L/kg; in series [14], 2.1 L/kg. The bioavailability in series [15] is 1%; in series [16], 103%. Also, in [4], the Papp A→B came to 13.8 ×10⁻⁶ cm/s.
With `COc1cc2cncc(Cc3nc4c([nH]3)c(=O)n(C)c(=O)n4CC(C)C)c2cc1OC`, the IC50 in series [1] is 417 nM; in series [2] it was 389 nM; in [3], 9 nM; against Phosphodiesterase 3 it was 299 nM. In series [4], this compound yielded a Papp A→B of 31.8 ×10⁻⁶ cm/s.
Take `COc1cc2cncc(C(C)c3nc4c([nH]3)c(=O)n(C)c(=O)n4CC(C)C)c2cc1OC` (stereo unspecified): in series [3], the IC50 amounted to 94 nM.
Regarding `COc1cc2cncc(Cc3nc4c([nH]3)c(=O)n(CC(C)C)c(=O)n4CC(C)C)c2cc1OC`, the IC50 in series [3] came to 462 nM.
`CC(C)Cn1c(=O)n(C)c(=O)c2[nH]c(CC3CC4CCC3C4)nc21` (stereo unspecified): the results for the IC50 in series [2] and in [3] were 65 nM and 25 nM, respectively.
As for `COc1cc2cncc(Cc3nc4c([nH]3)c(=O)n(C)c(=O)n4CC3CCCCC3)c2cc1OC`, the IC50 was determined as 1130 nM in series [2] and 28 nM in series [3].
In series [3], `COc1cc2cncc(Cc3nc4c(c(=O)n(C)c(=O)n4CC(C)C)n3C)c2cc1OC` returned an IC50 of 553 nM.
Turning to `C=C(C)Cn1c(=O)n(C)c(=O)c2[nH]c(Cc3cncc4cc(OC)c(OC)cc34)nc21`, the IC50 in series [2] was 333 nM; in [3], 30 nM.
Take `COc1cc2cncc(Cc3nc4c([nH]3)c(=O)n(C)c(=O)n4Cc3ccc(NC(C)=O)cc3)c2cc1OC`: the IC50 in series [2] was determined as 471 nM; in series [3] it was 42 nM.
`CC(C)Cn1c(=O)n(C)c(=O)c2[nH]c(Cc3cncc4cc5c(cc34)OCO5)nc21`: in [3], the IC50 was 10000 nM.
Consider `COc1cc2cncc(Cc3nc4c([nH]3)c(=O)n(C)c(=O)n4CC3CC3)c2cc1OC`, for which the IC50 worked out at 1320 nM in series [1], 823 nM in series [2], 20 nM in series [3] and 1640 nM against Phosphodiesterase 3.
Consider `COc1ccc2cncc(Cc3nc4c([nH]3)c(=O)n(C)c(=O)n4CC(C)C)c2c1` [listing 2 of 2 here], for which the IC50 was over 10000 nM in series [17], 4600 nM in series [18], over 10000 nM in [19] and over 10000 nM in series [20].
Take `COc1cc2cncc(Cc3nc4c([nH]3)c(=O)n(C)c(=O)n4CC(C)CO)c2cc1OC` (racemic): the IC50 in series [1] is 670 nM; in series [2] it was 363 nM; in [3] it was 6 nM; against Phosphodiesterase 3, 2710 nM.
